From ChEMBL document CHEMBL1123724, “A novel synthesis of colchicide and analogues from thiocolchicine and congeners: reevaluation of colchicide as a potential antitumor agent” (1987)

Experiments:
Mus musculus [1] = experiment: In vivo antitumor activity against P388 mouse leukemia and minimum affective dose (MED) which produced a T/C greater than the threshold value of 125 was reported.; format: functional; conditions: read-out: MED
Procedure, shortened: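 P388 leukemia cells implanted intraperitoneally in mice. Drug given ip once daily for 9 days (QD1 × 9). T/C = median survival time of treated animals / median survival time of untreated controls × 100. Minimum effective dose is the lowest dose (mg/kg) giving T/C above the threshold of 125. Reported dose levels are those with the highest T/C.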

Mus musculus [2] = experiment: In vivo antitumor activity against P388 mouse leukemia expressed as T/C (median survival time of treated animals / median survival time of untreated controls x 100) at a dose of 3.12 mg/kg; format: functional
Procedure, shortened: (§1)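 P388 leukemia implanted ip in mice, with ip dosing on a QD1 × 9 schedule. Read-out is T/C = median survival of treated animals / median survival of untreated controls × 100. Activity requires duplicate tests giving T/C ≥120%.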

[3] = target: Tubulin beta chain (Bos taurus) (UniProt Q6B856); conditions: at 25 µM
Mus musculus [4] = experiment: In vivo antitumor activity against P388 mouse leukemia expressed as T/C (median survival time of treated animals / median survival time of untreated controls x 100) at a dose of 0.32 mg/kg; format: functional; procedure, shortened: as §1
Mus musculus [5] = experiment: In vivo antitumor activity against P388 mouse leukemia expressed as T/C (median survival time of treated animals / median survival time of untreated controls x 100) at a dose of 12.5 mg/kg; format: functional; procedure, shortened: as §1
Mus musculus [6] = experiment: In vivo antitumor activity against P388 mouse leukemia expressed as T/C (median survival time of treated animals / median survival time of untreated controls x 100) at a dose of 0.5 mg/kg; format: functional; procedure, shortened: as §1
Mus musculus [7] = experiment: In vivo antitumor activity against P388 mouse leukemia expressed as T/C (median survival time of treated animals / median survival time of untreated controls x 100) at a dose of 0.94 mg/kg; format: functional; procedure, shortened: as §1
Mus musculus [8] = experiment: In vivo antitumor activity against P388 mouse leukemia expressed as T/C (median survival time of treated animals / median survival time of untreated controls x 100) at a dose of 0.18 mg/kg; format: functional; procedure, shortened: as §1

Sequence of Tubulin beta chain (Bos taurus) (Q6B856 whole entry): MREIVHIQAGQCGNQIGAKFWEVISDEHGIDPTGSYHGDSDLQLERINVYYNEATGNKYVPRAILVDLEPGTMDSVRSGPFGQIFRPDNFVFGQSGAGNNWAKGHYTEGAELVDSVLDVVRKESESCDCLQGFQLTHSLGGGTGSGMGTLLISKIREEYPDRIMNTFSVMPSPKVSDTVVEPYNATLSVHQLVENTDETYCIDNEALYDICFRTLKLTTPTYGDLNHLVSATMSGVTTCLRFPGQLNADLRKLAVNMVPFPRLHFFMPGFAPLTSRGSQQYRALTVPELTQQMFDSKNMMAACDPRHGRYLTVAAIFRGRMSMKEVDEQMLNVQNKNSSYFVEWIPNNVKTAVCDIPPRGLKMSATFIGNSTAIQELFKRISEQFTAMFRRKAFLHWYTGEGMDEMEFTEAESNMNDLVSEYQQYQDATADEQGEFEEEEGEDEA

Tubulin binding [3] [%] | SMILES | minimal effective dose (Mus musculus [1]) [mg/kg] | other results
 | CCN(CC)c1ccc2c(cc1=O)[C@@H](NC(C)=O)CCc1cc(OC)c(OC)c(OC)c1-2 | 0.39 | T/C (Mus musculus [2]): 216
26 | COc1cc2c(c(OC)c1O)-c1cccc(=O)cc1[C@@H](NC(C)=O)CC2 |  | 
0 | COc1cc2c(c(OC(C)=O)c1OC)-c1cccc(=O)cc1[C@@H](NC(C)=O)CC2 |  | 
 | CNc1ccc2c(cc1=O)[C@@H](NC(C)=O)CCc1cc(OC)c(OC)c(OC)c1-2 | 0.04 | T/C (Mus musculus [4]): 166
0 | COc1c2c(cc3c1-c1cccc(=O)cc1[C@@H](NC(C)=O)CC3)OCO2 |  | 
 | COc1cc2c(c(OC)c1OC)-c1ccc(SCc3ccccc3)c(=O)cc1[C@@H](NC(C)=O)CC2 | 3.12 | T/C (Mus musculus [5]): 214
0 | COc1cc2c(c(O)c1OC)-c1cccc(=O)cc1[C@@H](NC(C)=O)CC2 |  | 
 | COc1cc2c(c(OC)c1OC)-c1ccc(OC)c(=O)cc1[C@@H](NC(C)=O)CC2 [COLCHICINE] | 0.06 | T/C (Mus musculus [6]): 245
 | COc1c2c(cc3c1-c1ccc(OC)c(=O)cc1[C@@H](NC(C)=O)CC3)OCO2 | > 0.4 | T/C (Mus musculus [7]): 166
 | COc1cc2c(c(OC)c1OC)-c1ccc(SC)c(=O)cc1[C@@H](NC(C)=O)CC2 [THIOCOLCHICINE] | 0.05 | T/C (Mus musculus [8]): 193
